BindingDB's records for doi:10.1021/np990092+ (Peking Union Medical College, 1999)

Target: T1, Polyunsaturated fatty acid 5-lipoxygenase (Rattus norvegicus, UniProt P12527)
T1 sequence (P12527 whole entry): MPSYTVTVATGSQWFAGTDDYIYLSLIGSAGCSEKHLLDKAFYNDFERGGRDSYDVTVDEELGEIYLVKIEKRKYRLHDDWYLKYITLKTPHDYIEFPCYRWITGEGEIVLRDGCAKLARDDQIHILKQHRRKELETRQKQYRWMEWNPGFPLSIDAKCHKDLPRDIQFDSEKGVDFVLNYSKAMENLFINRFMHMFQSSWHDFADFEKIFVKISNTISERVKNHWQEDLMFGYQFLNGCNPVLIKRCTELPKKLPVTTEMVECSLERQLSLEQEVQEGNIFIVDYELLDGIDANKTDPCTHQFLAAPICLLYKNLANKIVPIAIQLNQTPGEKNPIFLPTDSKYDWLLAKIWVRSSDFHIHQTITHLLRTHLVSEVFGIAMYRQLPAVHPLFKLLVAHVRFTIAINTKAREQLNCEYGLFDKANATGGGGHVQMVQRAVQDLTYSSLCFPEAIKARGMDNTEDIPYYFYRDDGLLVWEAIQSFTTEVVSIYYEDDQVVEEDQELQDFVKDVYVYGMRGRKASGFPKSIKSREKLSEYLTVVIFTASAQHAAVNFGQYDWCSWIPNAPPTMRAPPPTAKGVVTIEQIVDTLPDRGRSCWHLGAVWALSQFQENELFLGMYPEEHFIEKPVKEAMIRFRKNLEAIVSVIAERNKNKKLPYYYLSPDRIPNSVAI
Test: Inhibition of 5-lipoxygenase in Wistar rat peritoneal leukocytes
How it was run: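 Leukocytes (~85% PMNs) were elicited in male Wistar rats (200-300 g) with ip 6% oyster glycogen and harvested 16-20 h later. Cells at 2.5 × 10^6/mL in complete HBSS were tested in triplicate, preincubated with the sample (in DMSO, or CHCl3 evaporated) for 10 min at 37 °C, then given A23187 for 10 min. Supernatant LTB4 was measured by RIA (3H-LTB4 tracer, rabbit antiserum, 18 h, 4 °C).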

IC50: > 200 µM
SMILES: C=C1CCCC(C)C(=O)C(=O)[C@@H]2[C@@H]1CC2(C)C (stereo partly specified) [buddledin B]
